Laboratory results reported in ChEMBL document CHEMBL4020828, “Design and Syntheses of Highly Potent Teixobactin Analogues against Staphylococcus aureus, Methicillin-Resistant Staphylococcus aureus (MRSA), and Vancomycin-Resistant Enterococci (VRE) in Vitro and in Vivo” (J Med Chem, 2018).
Values after ≈ are worked out from the molar mass of the structure shown. Active and inactive are the calls of the source. No cut-off for these calls is given here.

Legend:
[1] = Cytotoxicity against human primary HDF assessed as cell viability at 15.62 to 250 ug/ml after 24 hrs by MTS assay relative to control; format: cell-based; conditions: primary HDF cells, read-out: Activity
How it was run: (§1)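 Cells exposed 24 h to peptide at 15.62–250 µg/ml, prepared fresh in culture medium from a 500 µg/ml stock. Controls were DMSO (0.1% v/v) or nocodazole (5 µg/ml in DMSO). Metabolic activity was read by MTS viability assay. Mean ± SEM of three independent triplicate experiments.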

[2] = system: Oryctolagus cuniculus; experiment: Toxicity in New Zealand white rabbit corneal-damage model assessed as effect on wound healing at 0.3% administered 4 times a day tropically for 10 days by fluorescein staining-based slit-lamp biomicroscopy; conditions: in vivo, topical_or_ocular, 240 h
How it was run: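 Rabbit cornea circularly debrided, then 50 µl of 0.3% (w/v) peptide applied topically 4 times/day. Vehicle (PBS) served as control, 2 eyes PBS versus 4 eyes treated. Re-epithelialization and wound closure followed over time by fluorescein staining and slit-lamp biomicroscopy.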

[3] = system: Staphylococcus aureus; experiment: Antibacterial activity against Staphylococcus aureus ATCC 29213 at 5 to 20 times MIC after 24 hrs; format: functional
[4] = system: A549; experiment: Cytotoxicity against human A549 cells assessed as effect on cell morphology at 15.62 to 250 ug/ml after 24 hrs by rhodamine-phalloidin/Hoechst 33342 staining-based fluorescence microscopic method; conditions: a549, 24 h
How it was run: (§2)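 After 24 h peptide exposure, cells were fixed and stained with rhodamine-phalloidin (actin), Alexa Fluor 488 anti-α-tubulin and Hoechst 33342 (nuclei). They were then imaged by automated high-content microscopy. Nocodazole (10 µg/ml) served as toxicity control. Representative images shown at 62.5 µg/ml.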

[5] = system: Staphylococcus aureus; experiment: Antibacterial activity against methicillin-resistant Staphylococcus aureus ATCC 33591 at 5 to 20 times MIC after 24 hrs; format: functional
[6] = system: Staphylococcus aureus; experiment: Bactericidal activity against methicillin-resistant Staphylococcus aureus isolate 21455 after 24 hrs; format: functional
[7] = system: Staphylococcus epidermidis; experiment: Antibacterial activity against Staphylococcus epidermidis 12228 after 24 hrs; format: functional; conditions: Staphylococcus epidermidis, 12228, 24 h
[8] = system: Enterococcus faecalis; experiment: Antibacterial activity against vancomycin-resistant Enterococcus faecalis isolate 1001 after 24 hrs; format: functional; conditions: isolate 1001, 24 h
[9] = system: Enterococcus faecalis; experiment: Antibacterial activity against vancomycin-resistant Enterococcus faecalis isolate 1002 after 24 hrs; format: functional; conditions: isolate 1002, 24 h
[10] = system: Enterococcus faecalis; experiment: Antibacterial activity against vancomycin-resistant Enterococcus faecalis ATCC 29212 after 24 hrs; format: functional; conditions: ATCC 29212, 24 h
[11] = system: Staphylococcus aureus; experiment: Bactericidal activity against Staphylococcus aureus ATCC 29213 after 24 hrs; format: functional
[12] = system: Staphylococcus aureus; experiment: Ratio of MBC to MIC for Staphylococcus aureus 4299; format: functional
[13] = system: Staphylococcus aureus; experiment: Bactericidal activity against Staphylococcus aureus 4299 after 24 hrs; format: functional
[14] = system: Staphylococcus aureus; experiment: Antibacterial activity against methicillin-resistant Staphylococcus aureus ATCC 33591 after 24 hrs; format: functional; conditions: ATCC 33591, 24 h
[15] = system: A549; experiment: Cytotoxicity against human A549 cells assessed as cytoskeleton or nuclear disruption at 15.62 to 250 ug/ml after 24 hrs by rhodamine-phalloidin/Hoechst 33342 staining-based fluorescence microscopic method; format: cell-based; conditions: a549, 24 h; how it was run: as §2
[16] = system: Staphylococcus aureus; experiment: Antibacterial activity against methicillin-resistant Staphylococcus aureus isolate 21455 after 24 hrs; format: functional; conditions: isolate 21455, 24 h
[17] = system: Enterococcus faecalis; experiment: Antibacterial activity against vancomycin-resistant Enterococcus faecalis isolate 1004 after 24 hrs; format: functional; conditions: isolate 1004, 24 h
[18] = system: Staphylococcus aureus; experiment: Antibacterial activity against methicillin-resistant Staphylococcus aureus ATCC 700699 after 24 hrs; format: functional; conditions: ATCC 700699, 24 h
[19] = system: Staphylococcus aureus; experiment: Antibacterial activity against Staphylococcus aureus ATCC 29213 after 24 hrs; format: functional; conditions: ATCC 29213, 24 h
[20] = Cytotoxicity against human A549 cells assessed as cell viability at 15.62 to 250 ug/ml after 24 hrs by MTS assay relative to control; format: cell-based; conditions: read-out: Activity; how it was run: as §1
[21] = system: Pseudomonas aeruginosa; experiment: Antibacterial activity against Pseudomonas aeruginosa after 24 hrs; format: functional
[22] = system: Bacillus cereus; experiment: Antibacterial activity against Bacillus cereus ATCC 11788 after 24 hrs; format: functional; conditions: ATCC 11788, 24 h
[23] = Cytotoxicity against human primary HDF assessed as effect on cell morphology at 15.62 to 250 ug/ml after 24 hrs by rhodamine-phalloidin/Hoechst 33342 staining-based fluorescence microscopic method; how it was run: as §2
[24] = system: Bacillus subtilis (Bacillus subtilis); experiment: Antibacterial activity against Bacillus subtilis ATCC 6633 after 24 hrs; conditions: ATCC 6633, 24 h
[25] = system: Staphylococcus aureus; experiment: Ratio of MBC to MIC for Staphylococcus aureus ATCC 29213; format: functional
[26] = system: Staphylococcus aureus; experiment: Antibacterial activity against Staphylococcus aureus ATCC 29213 infected in C57BL6 mouse cornea assessed as decrease in bacterial load/tissue at 0.3% administered tropically 2 times on day 1, 4 times on day 2 and 2 times on day 3 starting from 6 hrs post infection measured 48 hrs post last dose; format: functional; design: scale not given: the % may be the effect or the level left
How it was run: (§3)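 Mouse corneal epithelium scratched with a scalpel, then infected with 15 µl of 6×10⁶ CFU/ml S. aureus ATCC 29213. From 6 h p.i., 15 µl of PBS vehicle, 0.3% w/v peptide in PBS or 0.3% moxifloxacin was applied, 8 doses total. Outcomes were slit-lamp examination, AS-OCT corneal thickness and CFU counts of harvested corneas (mean log₁₀ CFU/tissue ± SEM).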

[27] = system: Staphylococcus saprophyticus; experiment: Antibacterial activity against Staphylococcus saprophyticus ATCC 15305 after 24 hrs; format: functional; conditions: ATCC 15305, 24 h
[28] = system: Staphylococcus aureus; experiment: Antibacterial activity against Staphylococcus aureus ATCC 29213 infected in C57BL6 mouse cornea assessed as mean corneal thickness at 0.3% administered tropically 2 times on day 1, 4 times on day 2 and 2 times on day 3 starting from 6 hrs post infection measured 48 hrs post last dose by AS-OCT method (reference value: 186.2 +/- 17.5 micrometer); format: functional; how it was run: as §3
[29] = system: Staphylococcus aureus; experiment: Antibacterial activity against Staphylococcus aureus ATCC 29213 infected in C57BL6 mouse cornea assessed as decrease in corneal infiltrates at 0.3% administered tropically 2 times on day 1, 4 times on day 2 and 2 times on day 3 starting from 6 hrs post infection measured 48 hrs post last dose by slit-lamp photography; format: functional; how it was run: as §3
[30] = system: Staphylococcus aureus; experiment: Antibacterial activity against methicillin-resistant Staphylococcus aureus isolate 1003 after 24 hrs; format: functional; conditions: isolate 1003, 24 h
[31] = Cytotoxicity against human primary HDF assessed as cytoskeleton or nuclear disruption at 15.62 to 250 ug/ml after 24 hrs by rhodamine-phalloidin/Hoechst 33342 staining-based fluorescence microscopic method; format: cell-based; how it was run: as §2
[32] = system: Staphylococcus saprophyticus; experiment: Antibacterial activity against Staphylococcus saprophyticus ATCC 49907 after 24 hrs; format: functional; conditions: ATCC 49907, 24 h
[33] = system: Staphylococcus aureus; experiment: Antibacterial activity against Staphylococcus aureus ATCC 29213 infected in C57BL6 mouse cornea assessed as mean corneal thickness at 0.3% administered tropically 2 times on day 1, 4 times on day 2 and 2 times on day 3 starting from 6 hrs post infection measured 24 hrs post last dose by AS-OCT method (reference value: 151.7 +/- 12.7 micrometer); format: functional; how it was run: as §3
[34] = system: Staphylococcus saprophyticus; experiment: Antibacterial activity against Staphylococcus saprophyticus ATCC 49453 after 24 hrs; format: functional; conditions: ATCC 49453, 24 h
[35] = system: Staphylococcus aureus; experiment: Antibacterial activity against Staphylococcus aureus ATCC 29213 infected in C57BL6 mouse cornea assessed as decrease in conjunctival chemosis at 0.3% administered tropically 2 times on day 1, 4 times on day 2 and 2 times on day 3 starting from 6 hrs post infection measured 48 hrs post last dose by slit-lamp photography; format: functional; how it was run: as §3
[36] = system: Staphylococcus saprophyticus; experiment: Antibacterial activity against Staphylococcus saprophyticus ATCC BAA 750 after 24 hrs; format: functional; conditions: ATCC BAA 750, 24 h
[37] = system: Staphylococcus aureus; experiment: Antibacterial activity against methicillin-resistant Staphylococcus aureus isolate 42412 after 24 hrs; format: functional; conditions: isolate 42412, 24 h
[38] = system: Staphylococcus aureus; experiment: Bactericidal activity against methicillin-resistant Staphylococcus aureus ATCC 700699 after 24 hrs; format: functional
[39] = system: Enterococcus faecalis; experiment: Antibacterial activity against vancomycin-resistant Enterococcus faecalis ATCC 700802 after 24 hrs; format: functional; conditions: ATCC 700802, 24 h
[40] = system: Staphylococcus aureus; experiment: Bactericidal activity against Staphylococcus aureus ATCC 29213 assessed as log reduction in bacterial load at 0.5 to 1 ug/ml after 8 hrs by time-kill assay; format: functional
[41] = system: Enterococcus faecalis; experiment: Antibacterial activity against vancomycin-resistant Enterococcus faecalis isolate 1008 after 24 hrs; format: functional; conditions: isolate 1008, 24 h
[42] = Cytotoxicity against human primary HDF assessed as loss of adhered cells at 5 ug/ml after 24 hrs by MTS assay; format: cell-based
How it was run: (§4)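 A549 lung epithelial cells or primary human dermal fibroblasts exposed 24 h to peptide (15.62–250 µg/ml, dissolved fresh in culture medium). Nocodazole (5 µg/ml in DMSO) served as toxicity control, with 0.1% v/v DMSO as vehicle control. Metabolic activity was read by MTS viability assay. Data are from three independent triplicate experiments, given as mean ± SEM.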

[43] = system: A549; experiment: Cytotoxicity against human A549 cells assessed as loss of adhered cells at 5 ug/ml after 24 hrs by MTS assay; format: cell-based; conditions: a549, 24 h; how it was run: as §4

CC[C@@H](C)[C@@H](NC(=O)[C@@H](CCCNC(=N)N)NC(=O)[C@H](CO)NC(=O)[C@@H](NC(=O)[C@@H](Cc1ccccc1)NC)[C@@H](C)CC)C(=O)N[C@H](C(=O)N[C@@H](CO)C(=O)N[C@H]1C(=O)N[C@@H](C)C(=O)N[C@@H](CC(C)C)C(=O)N[C@@H]([C@@H](C)CC)C(=O)O[C@H]1C)[C@@H](C)CC
viability at 24 h [1]: ≥ 80% | Activity [2]: Non-Toxic | Activity [3]: Active | Activity [4]: Non-Toxic | Activity [5]: Active | Activity [6]: Active | MIC [7]: < 0.0625 µg/mL | MIC [8]: 0.5 µg/mL (≈ 0.407 µM) | MIC [9]: 1 µg/mL (≈ 0.813 µM) | MIC [10]: 0.5 µg/mL (≈ 0.407 µM) | Activity [11]: Active | Ratio [12]: <4 | Activity [13]: Active | MIC [14]: 0.125 µg/mL (≈ 0.102 µM) | Activity [15]: Non-Toxic | MIC [16]: 0.0313 µg/mL (≈ 0.0255 µM) | MIC [17]: 0.25 µg/mL (≈ 0.203 µM) | MIC [18]: 0.25 µg/mL (≈ 0.203 µM) | MIC [19]: < 0.0625 µg/mL | viability at 24 h [20]: ≥ 80% | Activity [21]: inactive | MIC [22]: 0.5 µg/mL (≈ 0.407 µM) | Activity [23]: Non-Toxic | MIC [24]: 0.125 µg/mL (≈ 0.102 µM) | Ratio [25]: <4 | Activity [26]: >99% | MIC [27]: < 0.0625 µg/mL | Activity [28]: 121.7 um | Activity [29]: Active | MIC [30]: 0.5 µg/mL (≈ 0.407 µM) | Activity [31]: Non-Toxic | MIC [32]: < 0.0625 µg/mL | Activity [33]: 92.3 um | MIC [34]: < 0.0625 µg/mL | Activity [35]: Active | MIC [36]: < 0.0625 µg/mL | MIC [37]: 0.0313 µg/mL (≈ 0.0255 µM) | Activity [38]: Active | MIC [39]: 0.5 µg/mL (≈ 0.407 µM) | Activity [40]: >=2 deltalog10CFU/ml | MIC [41]: 0.5 µg/mL (≈ 0.407 µM)

COC(=O)Nc1nc2ccc(C(=O)c3cccs3)cc2[nH]1 [NOCODAZOLE]
Activity [42]: Toxic | Activity [43]: Toxic
